Assay outcomes deposited in PubChem by several laboratories.
NSD2 HMT inh – inhibitors of human histone methyltransferase NSD2. NSD2 peptide methylation, AlphaScreen, 120 min. inhibition, % at 12.5 µM. 0.54% of 310,000 active. AID 743445; in the data active = inhibition above about 50%
TDP2 absorb – blocks human TDP2 phosphodiesterase activity | 0.34% of 370,000 active | recombinant TDP2, T5PNP hydrolysis, p-nitrophenol absorbance 415 nm | O95551 | inhibition, % at 12.8 µM;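 active = inhibition above the mean of all tested compounds plus 3 SD, set per campaign, cut at about 25% in these data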
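test system = human TDP2 enzyme | input = TDP2 enzyme at 120 nM final | medium = 50 mM Tris-HCl pH 7.5 with Mg2+, KCl, DTT, BSA | also added = T5PNP substrate, 5 mM | times = 2 h at 37 °C | technique = epi absorbance | benchmarks = high control without enzyme, low control DMSO plus TDP2 | replication = each compound tested once, singlicate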
MBD2 inh – MBD2-methylated oligo binding inhibition | 0.31% of 370,000 active | Q9UBB5 | inhibition, % at 4.4 µM | TR-FRET, MBD2 binding to methylated oligonucleotide | AID 686964; in the data active = inhibition above about 13%
UHRF1 binding – blocks human UHRF1 binding to methylated DNA. Q96T88. UHRF1 binding to methylated oligo, TR-FRET. inhibition, % at 4.4 µM. 0.75% of 370,000 active; in the data active = inhibition above about 21%;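 note: UHRF1 SRA domain binding a hemimethylated CpG hairpin DNA probe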
Target sequence (Q96T88 whole entry, looked up, the tested form may be a part): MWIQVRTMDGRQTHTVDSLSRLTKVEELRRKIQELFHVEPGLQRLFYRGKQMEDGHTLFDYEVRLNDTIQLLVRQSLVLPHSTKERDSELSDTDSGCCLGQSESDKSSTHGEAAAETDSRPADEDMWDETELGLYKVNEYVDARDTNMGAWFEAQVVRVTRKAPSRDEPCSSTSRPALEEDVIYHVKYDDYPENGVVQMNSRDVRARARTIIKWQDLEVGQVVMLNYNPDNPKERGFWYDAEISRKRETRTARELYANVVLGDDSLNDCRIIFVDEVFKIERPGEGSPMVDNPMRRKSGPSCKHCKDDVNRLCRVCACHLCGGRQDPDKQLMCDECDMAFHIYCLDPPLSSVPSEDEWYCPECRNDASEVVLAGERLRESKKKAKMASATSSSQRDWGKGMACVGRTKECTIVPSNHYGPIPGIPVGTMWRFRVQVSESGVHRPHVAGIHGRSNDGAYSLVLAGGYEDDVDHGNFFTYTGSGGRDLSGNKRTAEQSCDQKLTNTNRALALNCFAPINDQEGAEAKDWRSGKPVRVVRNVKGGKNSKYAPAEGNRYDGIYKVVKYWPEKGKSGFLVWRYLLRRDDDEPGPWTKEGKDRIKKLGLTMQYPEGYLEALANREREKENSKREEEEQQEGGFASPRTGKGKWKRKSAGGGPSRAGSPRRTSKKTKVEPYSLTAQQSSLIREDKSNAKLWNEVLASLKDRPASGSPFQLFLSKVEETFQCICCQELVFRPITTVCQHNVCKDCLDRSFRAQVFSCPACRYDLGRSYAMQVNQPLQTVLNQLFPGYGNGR
LEDGF integ inh – blocks HIV-1 LEDGF/p75-dependent DNA integration; TR-FRET IN-LEDGF/p75 DNA integration, Eu/Cy5; inhibition, % at 3.7 µM; 0.64% of 370,000 active;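 active = inhibition above the screen-wide mean plus 3 SD, cut at about 13% in these data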;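 note: signal is the Cy5 over europium emission ratio at 671 and 618 nm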
CASP6 VEID inh – blocks human caspase-6 cleavage activity | P55212 | inhibition, % at 12.5 µM | purified caspase-6, Z-VEID-R110 cleavage fluorescence | 0.53% of 350,000 active;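 active = mean inhibition across replicates at least about 35%, with every replicate also reaching that limit, limit read from the data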
Numbers stand for hits. Only some compounds are listed: those with a hit (about 1.8% of all), similar ones and a draw of the others.

Results for CCOC(=O)c1cnc2ccccc2c1Nc1ccc(C(=O)O)cc1 ?
NSD2 HMT inh: inactive; TDP2 absorb: inactive; MBD2 inh: inactive; UHRF1 binding: 26; LEDGF integ inh: inactive; CASP6 VEID inh: inactive

Results for CCOc1cccc(=O)c2c(C)n(Cc3ccccc3)c(C)c12 ?
NSD2 HMT inh: inactive; TDP2 absorb: inactive; MBD2 inh: inactive; UHRF1 binding: inactive; LEDGF integ inh: inactive; CASP6 VEID inh: inactive

How did CCC(CC)C(=O)Nc1cccc(C(=O)Nc2nnc(C)s2)c1 do in these assays?
NSD2 HMT inh: inactive; TDP2 absorb: inactive; MBD2 inh: inactive; UHRF1 binding: 23; LEDGF integ inh: inactive; CASP6 VEID inh: inactive

What do the screens show for `Cc1cc(C)n2cc(CSc3nnc(N)s3)nc2n1`?
NSD2 HMT inh: inactive; TDP2 absorb: inactive; MBD2 inh: inactive; UHRF1 binding: 22.0; LEDGF integ inh: inactive

What do the screens show for `NC(c1ccccc1)c1csc(Nc2ccccn2)n1` (centres undefined)?
NSD2 HMT inh: inactive; TDP2 absorb: inactive; MBD2 inh: inactive; UHRF1 binding: inactive; LEDGF integ inh: inactive; CASP6 VEID inh: inactive

What do the screens show for `O=C(Nc1ccc(-c2nc3ncccc3o2)cc1)c1ccc([N+](=O)[O-])o1`?
NSD2 HMT inh: inactive; TDP2 absorb: inactive; MBD2 inh: inactive; UHRF1 binding: 40; LEDGF integ inh: inactive; CASP6 VEID inh: inactive

Results for O=C(CCCCC(=O)NCCCc1ccccc1)NCCCc1ccccc1 ?
NSD2 HMT inh: inactive; TDP2 absorb: inactive; MBD2 inh: inactive; UHRF1 binding: inactive; LEDGF integ inh: inactive; CASP6 VEID inh: inactive

How did COc1ccccc1Nc1ccc2c(O)cc(S(=O)(=O)O)cc2c1 do in these assays?
NSD2 HMT inh: 110; TDP2 absorb: inactive; MBD2 inh: 24; UHRF1 binding: 47; LEDGF integ inh: 36; CASP6 VEID inh: 88

What do the screens show for `O=S(=O)(c1ccc(-c2ccccc2)cc1)N1CCN(Cc2cccc(OCCO)c2)CC1`?
CASP6 VEID inh: inactive

How did CN1N=C(C(C)(C)C)CSC1=Nc1ccccc1 do in these assays?
NSD2 HMT inh: inactive; TDP2 absorb: inactive; MBD2 inh: inactive; UHRF1 binding: inactive; LEDGF integ inh: inactive; CASP6 VEID inh: 37

Results for CCCC#Cc1ccc2c(c1)O[C@@H](CN(C)C(=O)NC(C)C)[C@@H](C)CN([C@H](C)CO)S2(=O)=O ?
CASP6 VEID inh: inactive

How did O=C(C[C@@H]1C=C[C@H](NC(=O)Nc2ccc3c(c2)OCO3)[C@@H](CO)O1)NCc1ccc(Cl)cc1 do in these assays?
CASP6 VEID inh: inactive

Results for CCCCCCCCCCCC(=O)NC(Cc1ccc(OC)c([N+](=O)[O-])c1)C(=O)O (centres undefined) ?
NSD2 HMT inh: inactive; TDP2 absorb: inactive; MBD2 inh: inactive; UHRF1 binding: inactive; LEDGF integ inh: inactive; CASP6 VEID inh: inactive

Results for Cc1nn(CCCC(=O)NCCc2ccccc2)c(=O)c2nn(-c3ccccc3)c(C)c12 ?
NSD2 HMT inh: inactive; TDP2 absorb: inactive; MBD2 inh: inactive; UHRF1 binding: inactive; LEDGF integ inh: inactive; CASP6 VEID inh: 50.5

What do the screens show for `Cc1nnc(-n2cnc3ccccc32)c2ccccc12`?
NSD2 HMT inh: inactive; TDP2 absorb: inactive; MBD2 inh: inactive; UHRF1 binding: 21; LEDGF integ inh: inactive

How did C[C@H](CO)N1C[C@H](C)[C@H](CN(C)Cc2ccc(-c3ccccc3)cc2)Oc2ccc(NC(=O)NC3CCCCC3)cc2CC1=O do in these assays?
CASP6 VEID inh: inactive

Results for Cc1cc(NS(=O)(=O)c2ccc(NC(=O)Cc3cccs3)cc2)no1 ?
NSD2 HMT inh: inactive; CASP6 VEID inh: inactive

What do the screens show for `CCCc1cc(-c2n[nH]c(C(=O)OCC)c2-c2cscn2)c(O)cc1O`?
NSD2 HMT inh: inactive; TDP2 absorb: inactive; MBD2 inh: inactive; UHRF1 binding: inactive; LEDGF integ inh: inactive; CASP6 VEID inh: 45.0

Results for CCS(=O)(=O)Nc1ccc2c(c1)C(=O)N(C)[C@H]1CC[C@H](CC(=O)NCCCN3CCOCC3)O[C@H]1CO2 ?
CASP6 VEID inh: 39.4

What do the screens show for `COC(=O)C1C(c2ccc(OC)c(OC)c2)NC(c2ccc(OC)c(OC)c2)C(C(=O)OC)S1(=O)=O` (centres undefined)?
NSD2 HMT inh: inactive; TDP2 absorb: inactive; MBD2 inh: inactive; UHRF1 binding: 23; LEDGF integ inh: inactive; CASP6 VEID inh: inactive

Results for Cc1ccc(S(=O)(=O)Nc2cc3c(C(=O)O)c(C)oc3c3ccccc23)c(C)c1 ?
TDP2 absorb: inactive; MBD2 inh: inactive; UHRF1 binding: inactive; LEDGF integ inh: inactive; CASP6 VEID inh: inactive

How did C[C@@H]1CCCCO[C@@H](CN(C)CC2CCCCC2)[C@H](C)CN([C@@H](C)CO)C(=O)c2cc(NC(=O)Nc3ccccc3)ccc2O1 do in these assays?
CASP6 VEID inh: inactive

What do the screens show for `C[C@H](CO)N1C[C@H](C)[C@H](CN(C)C(=O)C2CCOCC2)Oc2ncc(Br)cc2C1=O`?
CASP6 VEID inh: inactive

How did COc1ccc(NC(=O)CN2CCN(c3ccccc3C)CC2)cc1 do in these assays?
NSD2 HMT inh: inactive; TDP2 absorb: inactive; MBD2 inh: inactive; UHRF1 binding: 79; LEDGF integ inh: inactive; CASP6 VEID inh: inactive

How did COc1cc(/C=N/NC(=O)c2cc(-c3ccco3)nc3ccccc23)cc(OC)c1O do in these assays?
NSD2 HMT inh: inactive; TDP2 absorb: inactive; MBD2 inh: inactive; UHRF1 binding: inactive; LEDGF integ inh: inactive; CASP6 VEID inh: inactive

Results for C[C@@H]1CCCCO[C@H](CN(C)C(=O)Nc2ccc(F)cc2)[C@H](C)CN([C@H](C)CO)C(=O)c2cc(NC(=O)Cc3ccccc3)ccc2O1 ?
CASP6 VEID inh: inactive

Results for O=[N+]([O-])c1ccc(S(=O)(=O)N2CCC3(CC2)OCCN3S(=O)(=O)c2cccs2)cc1 ?
NSD2 HMT inh: inactive; TDP2 absorb: inactive; MBD2 inh: inactive; UHRF1 binding: inactive; LEDGF integ inh: inactive; CASP6 VEID inh: 36

Results for O=[N+]([O-])c1ccccc1N=Nc1ccc(O)cc1O ?
NSD2 HMT inh: inactive; TDP2 absorb: inactive; MBD2 inh: inactive; UHRF1 binding: inactive; LEDGF integ inh: inactive; CASP6 VEID inh: inactive

What do the screens show for `C[C@H]1CN([C@@H](C)CO)C(=O)Cc2cc(NC(=O)NC3CCCCC3)ccc2O[C@H]1CN(C)Cc1ccc(-c2ccccc2)cc1`?
CASP6 VEID inh: 42

What do the screens show for `CCOC(=O)[C@H]1[C@H]2COc3ccc(Cl)cc3[C@@H]2N2C(=O)CN(Cc3ccc(C)cc3)C(=O)[C@@]12C`?
TDP2 absorb: inactive; MBD2 inh: inactive; UHRF1 binding: inactive; LEDGF integ inh: inactive; CASP6 VEID inh: 39.7

What do the screens show for `COc1ccc(Cc2nnc(NC(=O)C(C)C)s2)cc1`?
NSD2 HMT inh: inactive; TDP2 absorb: inactive; MBD2 inh: inactive; UHRF1 binding: 30; LEDGF integ inh: inactive; CASP6 VEID inh: inactive

What do the screens show for `O=C(COC(=O)c1ccc(Br)o1)NCc1ccc(F)cc1`?
TDP2 absorb: inactive; MBD2 inh: inactive; UHRF1 binding: inactive; LEDGF integ inh: inactive; CASP6 VEID inh: inactive
